# Laboratory results from PMC9008867 (Therapeutic Advances in Medical Oncology, 2022).
# Like-named read-outs stand apart in the source and are kept apart here.
# How the values were obtained:
# [1] = test system: Asian patients with advanced or metastatic malignancies; format: in vivo, human
# [2] = test system: Asian patients with advanced or metastatic malignancies; experiment: Adverse events; format: in vivo, human; conditions: Schedule 2; patients n (%)
# Summary of the method: (§1)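 Test compound given orally by schedule. Schedule 1: Mon/Thu, 28-day cycle. Schedule 2: Mondays weekly, 28-day cycle. Schedule 3: Mon/Wed for 2 of 3 weeks, 21-day cycle. Schedule 4: Mon/Wed/Fri, 28-day cycle. All patients received anorexia/nausea prophylaxis. AEs were recorded up to 30 days after the last dose and graded every 2 weeks for cycles 1–2, then every 4 weeks.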
# [3] = test system: human melanoma cell lines; conditions: cited from earlier work
# [4] = test system: colorectal cancer; experiment: Exploratory PFS subgroup analysis in advanced colorectal cancer patients; format: in vivo, human
# [5] = test system: leukocytes; conditions: cited from earlier work
# [6] = test system: tumour biopsies; experiment: Immunohistochemistry of paired pretreatment and ontreatment tumour biopsies; format: in vivo, human
# Summary of the method: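 Paired pretreatment and on-treatment tumour biopsies came from six consenting dose-escalation patients. IHC covered […], Ki67 for proliferation, and ApopTag and cleaved caspase 3 for apoptosis.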
# [7] = test system: Asian patients with advanced or metastatic malignancies; experiment: Adverse events; format: in vivo, human; conditions: Schedule 4; patients n (%)
# Summary of the method: as §1
# [8] = expansion phase, with drug holiday and pre-emptive antiemetic regimen
# [9] = after 6 weeks of treatment vs baseline, lymphoma, thymoma, colorectal carcinoma
smiles,measurement,setting,value
O=C(/C=C\n1cnc(-c2cc(C(F)(F)F)cc(C(F)(F)F)c2)n1)NNc1cnccn1 [selinexor],tolerability,"[1]; 60 mg twice a week, 2 out of 3 weeks, Asian patients",well tolerated
same,Grade 3 fatigue,[1]; dose expansion phase,8%
same,grade 3 or 4 anaemia,[1]; dose expansion phase,2%
same,grade 3 or 4 hyponatremia,[1]; dose expansion phase,23%
same,grade 3 or 4 thrombocytopenia,[1]; dose expansion phase,5%
same,grade 3 or 4 vomiting,[1]; dose expansion phase,5%
same,patients with grade 3 or 4 cytopenias,[1]; expansion phase,less than 3%
same,grade 3 or more nausea,[1]; [8],no grade 3 or more nausea
same,incidence of nausea,[1]; [8],30%
same,deaths,"[1]; phase 1b expansion cohort, none attributed to the study drug",Five
same,"Abdominal discomfort, Any grade","[1]; phase 1b, patients n (%)",5 (13.15) %
same,"Abdominal discomfort, G1/G2","[1]; phase 1b, patients n (%)",4 (10.52) %
same,"Abdominal discomfort, G3/G4","[1]; phase 1b, patients n (%)",1 (2.63) %
same,"Abdominal distension, Any grade","[1]; phase 1b, patients n (%)",1 (2.63) %
same,"Abdominal distension, G3/G4","[1]; phase 1b, patients n (%)",1 (2.63) %
same,"Abnormal thyroid function, Any grade","[1]; phase 1b, patients n (%)",2 (5.26) %
same,"Abnormal thyroid function, G1/G2","[1]; phase 1b, patients n (%)",2 (5.26) %
same,"Acute kidney injury, Any grade","[1]; phase 1b, patients n (%)",1 (2.63) %
same,"Acute kidney injury, G1/G2","[1]; phase 1b, patients n (%)",1 (2.63) %
same,"Anaemia, Any grade","[1]; phase 1b, patients n (%)",6 (15.78) %
same,"Anorexia, Any grade","[1]; phase 1b, patients n (%)",18 (47.36) %
same,"Ascites, Any grade","[1]; phase 1b, patients n (%)",2 (5.26) %
same,"Asthenia, Any grade","[1]; phase 1b, patients n (%)",1 (2.63) %
same,"Back pain, Any grade","[1]; phase 1b, patients n (%)",2 (5.26) %
same,"Blurring of vision, Any grade","[1]; phase 1b, patients n (%)",3 (7.89) %
same,"Blurring of vision, G1/G2","[1]; phase 1b, patients n (%)",3 (7.89) %
same,"Constipation, Any grade","[1]; phase 1b, patients n (%)",6 (15.78) %
same,"Cough, Any grade","[1]; phase 1b, patients n (%)",2 (5.26) %
same,"Dehydration, Any grade","[1]; phase 1b, patients n (%)",2 (5.26) %
same,"Diarrhoea, Any grade","[1]; phase 1b, patients n (%)",10 (26.31) %
same,"Dysgeusia, Any grade","[1]; phase 1b, patients n (%)",12 (31.57) %
same,"Dyspnoea/Shortness of breath, Any grade","[1]; phase 1b, patients n (%)",2 (5.26) %
same,"Dyspnoea/Shortness of breath, G1/G2","[1]; phase 1b, patients n (%)",2 (5.26) %
same,"Fever, Any grade","[1]; phase 1b, patients n (%)",2 (5.26) %
same,"Giddiness, Any grade","[1]; phase 1b, patients n (%)",3 (7.89) %
same,"Hyperglycaemia, Any grade","[1]; phase 1b, patients n (%)",2 (5.26) %
same,"Hypersalivation, Any grade","[1]; phase 1b, patients n (%)",1 (2.63) %
same,"Hyperuricaemia, Any grade","[1]; phase 1b, patients n (%)",1 (2.63) %
same,"Hypocalcaemia, Any grade","[1]; phase 1b, patients n (%)",1 (2.63) %
same,"Hypokalaemia, Any grade","[1]; phase 1b, patients n (%)",7 (18.42) %
same,"Hypomaganesemia, Any grade","[1]; phase 1b, patients n (%)",3 (7.89) %
same,"Hyponatremia, Any grade","[1]; phase 1b, patients n (%)",20 (52.63) %
same,"Hypophosphataemia, Any grade","[1]; phase 1b, patients n (%)",5 (13.15) %
same,"Increased creatinine, Any grade","[1]; phase 1b, patients n (%)",2 (5.26) %
same,"Increased creatinine, G1/G2","[1]; phase 1b, patients n (%)",2 (5.26) %
same,"Lethargy, Any grade","[1]; phase 1b, patients n (%)",1 (2.63) %
same,"Loss of Appetite, Any grade","[1]; phase 1b, patients n (%)",8 (21.05) %
same,"Mood swing, Any grade","[1]; phase 1b, patients n (%)",1 (2.63) %
same,"Mucositis, Any grade","[1]; phase 1b, patients n (%)",2 (5.26) %
same,"Nausea, Any grade","[1]; phase 1b, patients n (%)",12 (31.57) %
same,"Peripheral neuropathy, Any grade","[1]; phase 1b, patients n (%)",2 (5.26) %
same,"Peripheral neuropathy, G1/G2","[1]; phase 1b, patients n (%)",2 (5.26) %
same,"Pneumonia, Any grade","[1]; phase 1b, patients n (%)",1 (2.63) %
same,"Pulmonary embolism, Any grade","[1]; phase 1b, patients n (%)",1 (2.63) %
same,"Pulmonary embolism, G1/G2","[1]; phase 1b, patients n (%)",1 (2.63) %
same,"Raised amylase/lipase, Any grade","[1]; phase 1b, patients n (%)",1 (2.63) %
same,"Raised amylase/lipase, G1/G2","[1]; phase 1b, patients n (%)",1 (2.63) %
same,"Raised amylase/lipase, G3/G4","[1]; phase 1b, patients n (%)",1 (2.63) %
same,"Reflux, Any grade","[1]; phase 1b, patients n (%)",1 (2.63) %
same,"Rt buttock pain, Any grade","[1]; phase 1b, patients n (%)",1 (2.63) %
same,"Rt leg pain, Any grade","[1]; phase 1b, patients n (%)",1 (2.63) %
same,"Thrombocytopenia, Any grade","[1]; phase 1b, patients n (%)",6 (15.78) %
same,"Transaminitis, Any grade","[1]; phase 1b, patients n (%)",3 (7.89) %
same,"URTI, Any grade","[1]; phase 1b, patients n (%)",1 (2.63) %
same,"Urinary retention, Any grade","[1]; phase 1b, patients n (%)",1 (2.63) %
same,"Vomiting, Any grade","[1]; phase 1b, patients n (%)",8 (21.05) %
same,"Weight loss, Any grade","[1]; phase 1b, patients n (%)",6 (15.78) %
same,"Abdominal discomfort, Any grade",[2],4 (23.52) %
same,"Abdominal discomfort, G1/G2",[2],4 (23.52) %
same,"Anaemia, Any grade",[2],6 (35.29) %
same,"Anorexia, Any grade",[2],10 (58.8) %
same,"Back pain, Any grade",[2],1 (5.88) %
same,"Constipation, Any grade",[2],1 (5.88) %
same,"Diarrhoea, Any grade",[2],3 (17.64) %
same,"Edema, Any grade",[2],1 (5.88) %
same,"Fatigue, Any grade",[2],14 (82.35) %
same,"Hypokalaemia, Any grade",[2],2 (11.76) %
same,"Hypomagnesemia, Any grade",[2],5 (29.41) %
same,"Hyponatremia, Any grade",[2],11 (64.70) %
same,"Hypophosphatemia, Any grade",[2],3 (17.64) %
same,"Hypotension, Any grade",[2],1 (5.88) %
same,"Intention tremor, Any grade",[2],1 (5.88) %
same,"Mucositis, Any grade",[2],1 (5.88) %
same,"Nausea, Any grade",[2],11 (64.70) %
same,"Neutropenia, Any grade",[2],2 (11.76) %
same,"Palpitation, Any grade",[2],1 (5.88) %
same,"Pneumonitis, Any grade",[2],1 (5.88) %
same,"Raised amylase/lipase, Any grade",[2],1 (5.88) %
same,"Raised amylase/lipase, G1/G2",[2],1 (5.88) %
same,"Thrombocytopenia, Any grade",[2],6 (35.29) %
same,"Vomiting, Any grade",[2],7 (41.17) %
same,"Weight loss, Any grade",[2],5 (29.41) %
same,PD-L1 gene expression,[3],induced
same,HR for PFS,"[4]; RAS/PIK3CA pathway mutation vs wild-type, p = 0.09, log-rank",0.58 (0.25–1.32)
same,median PFS,[4]; colorectal cancer patients with a RAS/PIK3CA pathway mutation,86 days
same,median PFS,"[4]; colorectal cancer patients, RAS/PIK3CA wild-type",50 days
same,PFS,[4]; one heavily pretreated colorectal cancer patient with BRAF V600E somatic mutation,129 days
same,PD-1 and CTLA4 gene expression,[5],increase
same,apoptosis in tumour samples (IHC),[6]; [9],increase
same,proliferation in tumour samples (IHC),[6]; [9],marked decrease
same,XPO1 cargo protein p53 localization in tumour sections,[6]; patient with NSCLC,nuclear accumulation
same,"Abdominal discomfort, Any grade",[7],2 (18.18) %
same,"Abdominal discomfort, G1/G2",[7],2 (18.18) %
same,"Anaemia, Any grade",[7],3 (27.27) %
same,"Anorexia, Any grade",[7],5 (45.45) %
same,"Cataract, Any grade",[7],1 (9.09) %
same,"Diarrhoea, Any grade",[7],4 (36.36) %
same,"Dysgeusia, Any grade",[7],2 (18.18) %
same,"Dyspnoea/Shortness of breath, Any grade",[7],3 (27.27) %
same,"Dyspnoea/Shortness of breath, G1/G2",[7],2 (18.18) %
same,"Dyspnoea/Shortness of breath, G3/G4",[7],1 (9.09) %
same,"Fatigue, Any grade",[7],11 (100) %
same,"Hypocalcaemia, Any grade",[7],1 (9.09) %
same,"Hypokalaemia, Any grade",[7],1 (9.09) %
same,"Hypomagnesemia, Any grade",[7],3 (27.27) %
same,"Hyponatremia, Any grade",[7],10 (90.90) %
same,"Hypophosphatemia, Any grade",[7],1 (9.09) %
same,"Nausea, Any grade",[7],2 (18.18) %
same,"Neutropenia, Any grade",[7],1 (9.09) %
same,"Thrombocytopenia, Any grade",[7],6 (54.54) %
same,"Vomiting, Any grade",[7],2 (18.18) %
same,"Weight loss, Any grade",[7],3 (27.27) %
